Laboratory results from ChEMBL document CHEMBL4823251, “Structure-Based Exploration of Selectivity for ATM Inhibitors in Huntington's Disease” (J Med Chem, 2021).
pIC50, pKi: −log10 of the molar value. Converted amounts (≈) assume the structure as drawn.

Key:
[1] = molecular target: T1, Serine-protein kinase ATM (Homo sapiens, UniProt Q13315); assay: Inhibition of full length recombinant FLAG-tagged human ATM assessed as decrease in p53 S15 phosphorylation using full length myc-tagged p53 as substrate incubated for 30 mins in presence of ATP by ELISA
T1 sequence (Q13315 whole entry): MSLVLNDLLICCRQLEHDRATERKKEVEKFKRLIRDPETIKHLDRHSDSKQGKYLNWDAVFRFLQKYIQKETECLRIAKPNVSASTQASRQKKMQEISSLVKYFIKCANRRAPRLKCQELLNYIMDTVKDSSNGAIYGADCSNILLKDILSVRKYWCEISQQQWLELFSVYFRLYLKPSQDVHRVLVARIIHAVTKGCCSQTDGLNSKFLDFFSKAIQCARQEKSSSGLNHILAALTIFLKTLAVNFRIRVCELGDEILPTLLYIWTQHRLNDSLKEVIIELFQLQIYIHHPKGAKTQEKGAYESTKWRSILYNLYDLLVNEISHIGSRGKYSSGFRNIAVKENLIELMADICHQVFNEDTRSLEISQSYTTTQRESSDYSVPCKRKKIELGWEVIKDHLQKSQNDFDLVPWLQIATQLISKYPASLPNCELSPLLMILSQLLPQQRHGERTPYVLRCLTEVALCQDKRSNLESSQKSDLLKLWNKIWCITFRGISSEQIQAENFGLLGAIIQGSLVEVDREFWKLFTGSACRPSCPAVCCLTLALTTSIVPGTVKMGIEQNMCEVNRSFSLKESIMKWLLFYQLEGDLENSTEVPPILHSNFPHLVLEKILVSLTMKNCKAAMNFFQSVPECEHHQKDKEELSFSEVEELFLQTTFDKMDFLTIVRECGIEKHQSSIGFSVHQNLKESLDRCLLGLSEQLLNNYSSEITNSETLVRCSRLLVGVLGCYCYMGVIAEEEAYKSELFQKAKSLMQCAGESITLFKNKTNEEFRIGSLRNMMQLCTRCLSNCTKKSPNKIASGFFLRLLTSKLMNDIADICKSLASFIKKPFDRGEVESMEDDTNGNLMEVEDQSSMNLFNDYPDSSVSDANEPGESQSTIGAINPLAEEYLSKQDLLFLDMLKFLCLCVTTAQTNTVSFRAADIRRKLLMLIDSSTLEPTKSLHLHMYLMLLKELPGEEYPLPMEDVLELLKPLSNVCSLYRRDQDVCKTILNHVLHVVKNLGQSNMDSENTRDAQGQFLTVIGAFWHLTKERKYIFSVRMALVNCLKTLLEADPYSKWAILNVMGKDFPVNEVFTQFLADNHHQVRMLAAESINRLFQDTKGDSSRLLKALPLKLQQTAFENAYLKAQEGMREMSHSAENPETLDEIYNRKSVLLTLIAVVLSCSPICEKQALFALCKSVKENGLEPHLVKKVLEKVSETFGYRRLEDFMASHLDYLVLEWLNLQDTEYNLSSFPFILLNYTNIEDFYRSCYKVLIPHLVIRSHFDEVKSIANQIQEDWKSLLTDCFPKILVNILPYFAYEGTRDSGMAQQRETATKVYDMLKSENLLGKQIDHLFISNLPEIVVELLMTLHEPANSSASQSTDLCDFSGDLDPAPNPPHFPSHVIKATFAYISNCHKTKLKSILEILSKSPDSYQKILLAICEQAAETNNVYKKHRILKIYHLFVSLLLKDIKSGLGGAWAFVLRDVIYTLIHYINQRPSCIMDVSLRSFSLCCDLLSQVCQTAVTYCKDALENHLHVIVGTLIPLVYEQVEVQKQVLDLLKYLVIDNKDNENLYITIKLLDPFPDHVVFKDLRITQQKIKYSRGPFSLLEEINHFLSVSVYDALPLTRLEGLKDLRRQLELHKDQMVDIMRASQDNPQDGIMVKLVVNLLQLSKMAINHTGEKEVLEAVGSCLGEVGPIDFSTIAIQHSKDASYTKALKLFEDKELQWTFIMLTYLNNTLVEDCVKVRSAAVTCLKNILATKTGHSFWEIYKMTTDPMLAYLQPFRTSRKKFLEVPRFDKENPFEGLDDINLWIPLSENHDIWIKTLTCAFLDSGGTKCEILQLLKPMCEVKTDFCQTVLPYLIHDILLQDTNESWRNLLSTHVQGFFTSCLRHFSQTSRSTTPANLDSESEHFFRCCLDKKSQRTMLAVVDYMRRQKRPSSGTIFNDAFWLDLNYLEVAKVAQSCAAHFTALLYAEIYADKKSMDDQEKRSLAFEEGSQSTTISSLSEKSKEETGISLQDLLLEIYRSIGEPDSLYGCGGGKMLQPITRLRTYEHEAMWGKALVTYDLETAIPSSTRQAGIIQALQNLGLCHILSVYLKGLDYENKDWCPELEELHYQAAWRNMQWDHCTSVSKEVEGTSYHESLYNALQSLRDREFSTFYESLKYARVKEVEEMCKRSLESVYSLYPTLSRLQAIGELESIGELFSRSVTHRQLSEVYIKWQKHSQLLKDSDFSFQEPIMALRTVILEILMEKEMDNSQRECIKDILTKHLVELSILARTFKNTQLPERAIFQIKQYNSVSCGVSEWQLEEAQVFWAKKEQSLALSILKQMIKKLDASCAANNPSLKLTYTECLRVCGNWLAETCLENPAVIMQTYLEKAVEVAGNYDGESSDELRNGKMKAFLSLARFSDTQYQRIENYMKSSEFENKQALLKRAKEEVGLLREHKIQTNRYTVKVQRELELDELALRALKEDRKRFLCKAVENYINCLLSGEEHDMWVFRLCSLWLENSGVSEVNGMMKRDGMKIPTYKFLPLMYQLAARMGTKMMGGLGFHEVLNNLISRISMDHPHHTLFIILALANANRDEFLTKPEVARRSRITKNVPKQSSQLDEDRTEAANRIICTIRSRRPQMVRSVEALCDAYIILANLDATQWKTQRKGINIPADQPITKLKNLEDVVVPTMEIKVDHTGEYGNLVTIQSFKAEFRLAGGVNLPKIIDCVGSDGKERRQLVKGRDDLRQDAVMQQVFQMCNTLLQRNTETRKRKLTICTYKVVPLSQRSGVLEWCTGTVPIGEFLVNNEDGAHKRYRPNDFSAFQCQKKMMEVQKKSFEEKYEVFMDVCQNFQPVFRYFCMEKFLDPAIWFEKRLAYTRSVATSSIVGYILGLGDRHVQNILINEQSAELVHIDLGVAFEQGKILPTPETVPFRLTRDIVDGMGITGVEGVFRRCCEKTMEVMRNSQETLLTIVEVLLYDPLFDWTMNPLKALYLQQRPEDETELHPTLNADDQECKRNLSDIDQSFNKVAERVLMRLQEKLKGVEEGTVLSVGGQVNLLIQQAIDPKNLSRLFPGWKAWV
Outline: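 Buffer was 25 mM HEPES pH 7.5 with MgCl₂, MnCl₂, Brij-35, glycerol, BSA and DTT (0.1% DMSO); reaction ran 30 min at 20 °C and was stopped with 70 mM EDTA. Product captured on anti-myc-coated plates and detected with anti-p53 pS15, HRP secondary and TMB, absorbance at 450 nm.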

[2] = Kinetic solubility of the compound in pH 7.4 PBS buffer incubated for 2 hrs using orbital shaker by LC-UV mass spectrometry; format: physicochemical; details: read-out: Kinetic_solubility
Outline: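 Shaken on an orbital shaker for 2 h at room temperature, then filtered. Filtrate analysed by LC-UV with MS confirmation, calibrated against 200 μM and 10 μM DMSO dilutions.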

[3] = molecular target: Phosphatidylinositol 3-kinase catalytic subunit type 3 (Homo sapiens, UniProt Q8NEB9); assay: Inhibition of full length recombinant GST-tagged human VPS34 expressed in baculovirus expression system using PI/PS as substrate incubated for 60 mins in presence of ATP at Km concentration by luminescence assay
Sequence of Phosphatidylinositol 3-kinase catalytic subunit type 3 (Q8NEB9 whole entry): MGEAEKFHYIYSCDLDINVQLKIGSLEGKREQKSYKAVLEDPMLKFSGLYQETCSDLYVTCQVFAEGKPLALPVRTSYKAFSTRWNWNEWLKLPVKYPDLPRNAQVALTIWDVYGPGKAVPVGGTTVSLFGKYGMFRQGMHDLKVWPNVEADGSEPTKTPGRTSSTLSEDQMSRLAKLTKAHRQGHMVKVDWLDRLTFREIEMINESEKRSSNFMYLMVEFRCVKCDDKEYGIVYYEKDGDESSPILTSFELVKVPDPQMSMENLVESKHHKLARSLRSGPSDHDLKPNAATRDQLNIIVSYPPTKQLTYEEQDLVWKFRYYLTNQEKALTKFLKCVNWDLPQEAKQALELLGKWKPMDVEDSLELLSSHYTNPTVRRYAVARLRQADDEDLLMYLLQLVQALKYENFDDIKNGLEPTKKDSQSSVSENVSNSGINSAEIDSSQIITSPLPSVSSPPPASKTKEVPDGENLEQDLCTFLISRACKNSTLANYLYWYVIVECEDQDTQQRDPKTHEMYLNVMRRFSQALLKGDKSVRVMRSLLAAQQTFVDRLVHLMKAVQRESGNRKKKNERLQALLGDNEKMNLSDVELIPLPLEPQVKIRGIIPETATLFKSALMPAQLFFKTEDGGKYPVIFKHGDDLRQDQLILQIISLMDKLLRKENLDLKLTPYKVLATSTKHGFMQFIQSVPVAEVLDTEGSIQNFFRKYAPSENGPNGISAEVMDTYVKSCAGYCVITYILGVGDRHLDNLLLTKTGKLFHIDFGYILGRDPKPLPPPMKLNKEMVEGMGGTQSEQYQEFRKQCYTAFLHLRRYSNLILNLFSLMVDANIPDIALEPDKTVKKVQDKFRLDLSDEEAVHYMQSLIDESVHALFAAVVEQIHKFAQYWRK

[4] = species: Homo sapiens; assay: Selectivity ratio of Ki for full length recombinant GST-tagged VPS34 expressed in baculovirus expression system using PI/PS as substrate incubated for 60 mins in presence of ATP at Km concentration by luminescence assay to Ki for full length recombinant FLAG-tagged human ATM assessed as decrease in p53 S15 phosphorylation using full length myc-tagged p53 as substrate incubated for 30 mins in presence of ATP by ELISA
Outline: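 ADP-Glo luminescence read-out. ATM reaction: 0.75 nM enzyme, 25 nM myc-p53, 10 μM ATP, 30 min at 20 °C, p53 S15 phosphorylation by ELISA. Ki values are means of at least two experiments.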

[5] = molecular target: T1, Serine-protein kinase ATM; assay: Inhibition of ATM in human U2OS cells assessed as reduction in etoposide-stimulated KAP1 phosphorylation incubated for 60 mins by immunoreactivity assay; format: cell-based
Outline: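 U2OS cells plated overnight at 6k cells/well (37 °C, 5% CO₂), then treated with compound titrations (0.3% DMSO) plus 100 μM etoposide for 60 min. Cells fixed in cold methanol and stained for phospho-KAP1 and total KAP1 using IRDye secondaries on a LI-COR Odyssey. IC50 is the mean of at least two experiments.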

SMILES | pKi [1] | solubility kinetic at 2 h [2] | pKi [3] | Ratio Ki [4] | pIC50 [5]
O=c1cc(N2CCOCC2)cc(N2CCC[C@H]2Cc2ccccc2)[nH]1 | < 6.05 | > 55 µg/mL | 6.20 | > 1 | < 4.52
COc1ccc2c(c1)Cc1cccc(-c3cc(N4CCOCC4)cc(=O)n3C)c1S2 | < 5.92 | 10 µg/mL (≈ 23.8 µM) | 6.04 | > 1 | < 4.52
COc1ccc2c(c1)Cc1cccc(-c3cc(N4CCOCC4)nc(O)n3)c1S2 | 6.80 | < 2 µg/mL | 5.48 | 21 | < 4.52
COc1ccc2c(c1)Cc1cccc(-c3nc(O)cc(N4CCOCC4)n3)c1S2 | < 5.80 | 2 µg/mL (≈ 4.91 µM) | < 5.30 |  | < 4.52
COc1ccc2c(c1)Cc1cccc(-c3cc(N4CCOCC4)cc(OC)n3)c1S2 | < 5.80 | < 2 µg/mL | < 5.30 | > 3 | < 4.52
C[C@@H]1CN(c2cc(N3C[C@H]4C[C@H]4[C@@H]3Cc3ccccc3)[nH]c(=O)c2)CCO1 |  | 62 µg/mL (≈ 170 µM) | < 5.30 |  | 
COc1ccc2c(c1)Cc1cccc(-c3cc(=O)cc(N4CCOCC4)[nH]3)c1S2 | 6.96 | 3 µg/mL (≈ 7.38 µM) |  |  | < 4.52
O=c1cc(N2CCOCC2)cc(N2CCCC2Cc2ccccc2)[nH]1 (racemic) | 7.52 | > 68 µg/mL | 7.31 | 2 | 5.40
COc1ccc2c(c1)Cc1cccc(-c3cc(N4CCOCC4)[nH]c(=O)c3)c1S2 | < 6.00 |  |  |  | < 4.52
O=c1cc(N2CCOCC2)cc(N2CCC(Cc3ccccc3)C2)[nH]1 (stereo not given) | < 5.92 | 5 µg/mL (≈ 14.7 µM) |  |  | < 4.52
Oc1cc(N2CCC[C@@H]2Cc2ccccc2)nc(N2CCOCC2)n1 | 7.06 | 59 µg/mL (≈ 173 µM) | 6.57 | 3 | < 4.52

Continued, values first:

pKi [1] | solubility kinetic at 2 h [2] | pKi [3] | Ratio Ki [4] | pIC50 [5] | SMILES
8.40 | 14 µg/mL (≈ 34.4 µM) | 6.89 | 33 | 6.06 | COc1ccc2c(c1)Cc1cccc(-c3cc(N4CCOCC4)cc(=O)[nH]3)c1S2
9.70 | 54 µg/mL (≈ 153 µM) | 7.68 | 105 | 6.89 | O=c1cc(N2CCOCC2)nc(N2C[C@H]3C[C@H]3[C@@H]2Cc2ccccc2)[nH]1
9.22 | < 2 µg/mL | 8.30 | 8 |  | O=c1cc(N2CCOCC2)nc(N2C[C@@H]3C[C@@H]3[C@@H]2Cc2ccccc2)[nH]1
7.60 | 4 µg/mL (≈ 9.82 µM) | 7.46 | 1 | 5.17 | COc1ccc2c(c1)Cc1cccc(-c3cc(O)nc(N4CCOCC4)n3)c1S2
9.00 | 11 µg/mL (≈ 28.8 µM) | 6.08 | 840 |  | C[C@@H]1CN(c2cc(=O)[nH]c(N3CCCCC[C@@H]3Cc3ccccc3)n2)CCO1
8.70 | 48 µg/mL (≈ 131 µM) | 6.06 | 490 |  | C[C@@H]1CN(c2cc(=O)[nH]c(N3C[C@H]4C[C@H]4[C@@H]3Cc3ccccc3)n2)CCO1
9.00 | 70 µg/mL (≈ 183 µM) | 5.74 | 200 | 5.80 | C[C@@H]1CN(c2cc(N3CCCCC[C@@H]3Cc3ccccc3)[nH]c(=O)c2)CCO1
9.05 | < 2 µg/mL | 5.82 | 1700 |  | C[C@@H]1CN(c2cc(=O)[nH]c(N3C[C@@H]4C[C@@H]4[C@@H]3Cc3ccccc3)n2)CCO1
